Experimental data published in ChEMBL document CHEMBL4765483 (J Med Chem, 2021).

Biological target: T1, Adenosine receptor A2b (Homo sapiens) (UniProt P29275)
T1 sequence (whole entry): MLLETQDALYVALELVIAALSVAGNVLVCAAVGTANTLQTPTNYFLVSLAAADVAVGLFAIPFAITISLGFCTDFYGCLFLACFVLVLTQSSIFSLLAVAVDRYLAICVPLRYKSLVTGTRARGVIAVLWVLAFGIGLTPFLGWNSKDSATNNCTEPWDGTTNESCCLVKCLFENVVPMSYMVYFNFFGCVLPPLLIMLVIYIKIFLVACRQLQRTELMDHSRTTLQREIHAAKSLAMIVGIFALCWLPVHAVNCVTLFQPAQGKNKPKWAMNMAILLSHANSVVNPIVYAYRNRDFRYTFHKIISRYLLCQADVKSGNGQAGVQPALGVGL
Assay: Displacement of [3H]DPCPX from human adenosine A2B receptor expressed in HEK293 cell membranes at 1 uM incubated for 30 mins by scintillation counting method
Settings: Cell membrane

In order of rising inhibition:
1. CCNC(=O)C1=C(C)NC(=O)NC1c1ccco1 (racemic)  1%
2. CC1=C(C(=O)SC(C)C)C(c2cccs2)NC(=O)N1 (racemic)  1%
3. CCNC(=O)C1=C(C)NC(=O)NC1c1cccs1 (racemic)  1%
4. CC1=C(C(N)=O)C(c2ccsc2)NC(=O)N1 (racemic)  1%
5. CCCOC(=O)C1=C(C)N(C)C(=O)NC1c1ccsc1 (racemic)  1%
6. CCNC(=O)C1=C(C)NC(=O)NC1c1ccoc1 (racemic)  2%
7. CC1=C(C(=O)OC2CCCCC2)C(c2ccsc2)NC(=O)N1 (racemic)  4%
8. CC1=C(C(=O)OCc2ccccc2)C(c2ccsc2)NC(=S)N1 (racemic)  10%
9. COC(=O)C1=C(C)NC(=O)NC1c1cccs1 (racemic)  19%
10. CC1=C(C(=O)OC(C)C)C(c2ccoc2)NC(=O)N1C (racemic)  37%

Same assay, conditions: Cell membrane, filed as antagonist

In order of falling inhibition:
1. CCOC(=O)C1=C(C)N(C)C(=O)NC1c1ccsc1 (racemic)  53%
2. CC1=C(C(=O)OC(C)C)C(c2ccsc2)NC(=O)N1C (racemic)  51%
3. CC1=C(C(=O)OCc2ccccc2)C(c2cccs2)NC(=O)N1C (racemic)  50%
4. COC(=O)C1=C(C)NC(=S)NC1c1ccoc1 (racemic)  48%
5. CC1=C(C(=O)OC(C)(C)C)C(c2ccsc2)NC(=O)N1 (racemic)  47%
6. CC1=C(C(=O)OCc2ccccc2)C(c2ccsc2)NC(=O)N1 (racemic)  44%
7. CC1=C(C(=O)CC(C)C)C(c2cccs2)NC(=O)N1 (racemic)  43%
8. CCOC(=O)C1=C(C)NC(=O)NC1c1cccs1 (racemic)  41%

Biological target: T2, Adenosine receptor A1 (Homo sapiens) (UniProt P30542)
T2 sequence (whole entry): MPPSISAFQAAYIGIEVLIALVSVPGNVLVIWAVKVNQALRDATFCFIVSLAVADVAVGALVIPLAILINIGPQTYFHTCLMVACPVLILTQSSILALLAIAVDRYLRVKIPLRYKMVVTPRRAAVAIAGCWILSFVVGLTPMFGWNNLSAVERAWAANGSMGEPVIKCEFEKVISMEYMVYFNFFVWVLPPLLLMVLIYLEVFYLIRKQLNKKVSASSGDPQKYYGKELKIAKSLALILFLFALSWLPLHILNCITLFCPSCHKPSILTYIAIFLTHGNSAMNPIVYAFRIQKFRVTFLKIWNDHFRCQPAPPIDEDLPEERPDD
Assay: Displacement of [3H]DPCPX from human adenosine A1 receptor expressed in CHO cell membranes at 1 uM incubated for 60 mins by scintillation counting method
Settings: Cell membrane

In order of rising inhibition:
1. CCOC(=O)C1=C(C)N(C)C(=O)NC1c1cccs1 (racemic)  1%
2. CC1=C(C(=O)SC(C)C)C(c2cccs2)NC(=O)N1 (racemic)  1%
3. CCNC(=O)C1=C(C)NC(=O)NC1c1cccs1 (racemic)  1%
4. CCNC(=O)C1=C(C)NC(=O)NC1c1ccoc1 (racemic)  1%
5. CCNC(=O)C1=C(C)NC(=O)NC1c1ccco1 (racemic)  2%
6. CC1=C(C(N)=O)C(c2ccsc2)NC(=O)N1 (racemic)  2%
7. CCCOC(=O)C1=C(C)N(C)C(=O)NC1c1ccsc1 (racemic)  2%
8. CC1=C(C(=O)OCc2ccccc2)C(c2ccsc2)NC(=S)N1 (racemic)  3%
9. COC(=O)C1=C(C)NC(=O)NC1c1cccs1 (racemic)  6%
10. CC1=C(C(=O)OC2CCCCC2)C(c2ccsc2)NC(=O)N1 (racemic)  8%
11. CC1=C(C(=O)OC(C)(C)C)C(c2ccsc2)NC(=O)N1 (racemic)  15%
12. CC1=C(C(=O)CC(C)C)C(c2cccs2)NC(=O)N1 (racemic)  19%
13. COC(=O)C1=C(C)NC(=S)NC1c1ccoc1 (racemic)  25%
14. CCOC(=O)C1=C(C)N(C)C(=O)NC1c1ccsc1 (racemic)  32%
15. CC1=C(C(=O)OC(C)C)C(c2ccsc2)NC(=O)N1C (racemic)  35%
16. CC1=C(C(=O)OCc2ccccc2)C(c2cccs2)NC(=O)N1C (racemic)  50%
17. CC1=C(C(=O)OCc2ccccc2)C(c2ccsc2)NC(=O)N1 (racemic)  57%

Biological target: Adenosine receptor A2a (Homo sapiens) (UniProt P29274)
Sequence (P29274 whole entry): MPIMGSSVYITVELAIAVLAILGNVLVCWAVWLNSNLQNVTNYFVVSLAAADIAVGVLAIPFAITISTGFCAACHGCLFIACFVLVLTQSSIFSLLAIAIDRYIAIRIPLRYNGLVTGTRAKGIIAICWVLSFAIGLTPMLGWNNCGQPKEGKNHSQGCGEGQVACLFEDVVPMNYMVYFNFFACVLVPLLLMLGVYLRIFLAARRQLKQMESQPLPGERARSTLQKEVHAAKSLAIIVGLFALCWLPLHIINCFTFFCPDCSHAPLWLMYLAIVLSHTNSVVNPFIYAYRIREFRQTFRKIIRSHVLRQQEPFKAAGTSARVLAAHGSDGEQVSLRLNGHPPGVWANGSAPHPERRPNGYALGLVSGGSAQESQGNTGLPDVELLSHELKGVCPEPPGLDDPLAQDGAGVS
Assay: Displacement of [3H]ZM2421385 from adenosine A2A receptor expressed in human HeLa cell membranes at 1 uM incubated for 30 mins by scintillation counting method
Settings: Cell membrane

In order of rising inhibition:
1. CC1=C(C(=O)CC(C)C)C(c2cccs2)NC(=O)N1 (racemic)  1%
2. COC(=O)C1=C(C)NC(=S)NC1c1ccoc1 (racemic)  1%
3. CCOC(=O)C1=C(C)N(C)C(=O)NC1c1cccs1 (racemic)  1%
4. CCNC(=O)C1=C(C)NC(=O)NC1c1ccco1 (racemic)  1%
5. CC1=C(C(=O)SC(C)C)C(c2cccs2)NC(=O)N1 (racemic)  1%
6. CCNC(=O)C1=C(C)NC(=O)NC1c1cccs1 (racemic)  1%
7. COC(=O)C1=C(C)NC(=O)NC1c1cccs1 (racemic)  1%
8. CCOC(=O)C1=C(C)N(C)C(=O)NC1c1ccco1 (racemic)  1%
9. CCNC(=O)C1=C(C)NC(=O)NC1c1ccoc1 (racemic)  2%
10. CC1=C(C(=O)OC2CCCCC2)C(c2ccsc2)NC(=O)N1 (racemic)  2%
11. CC1=C(C(=O)OCc2ccccc2)C(c2cccs2)NC(=O)N1C (racemic)  3%
12. CCCOC(=O)C1=C(C)N(C)C(=O)NC1c1ccsc1 (racemic)  3%
13. CC1=C(C(=O)OC(C)(C)C)C(c2ccsc2)NC(=O)N1 (racemic)  5%
14. CC1=C(C(=O)OCc2ccccc2)C(c2ccsc2)NC(=S)N1 (racemic)  16%
15. CC1=C(C(N)=O)C(c2ccsc2)NC(=O)N1 (racemic)  18%
16. CC1=C(C(=O)OCc2ccccc2)C(c2ccsc2)NC(=O)N1 (racemic)  21%
17. CC1=C(C(=O)OC(C)C)C(c2ccsc2)NC(=O)N1C (racemic)  22%
18. CCOC(=O)C1=C(C)N(C)C(=O)NC1c1ccsc1 (racemic)  23%
19. CC1=C(C(=O)OC(C)C)C(c2ccco2)NC(=O)N1C (racemic)  37%

Biological target: T3, Adenosine receptor A3 (Homo sapiens) (UniProt P0DMS8)
T3 sequence (whole entry): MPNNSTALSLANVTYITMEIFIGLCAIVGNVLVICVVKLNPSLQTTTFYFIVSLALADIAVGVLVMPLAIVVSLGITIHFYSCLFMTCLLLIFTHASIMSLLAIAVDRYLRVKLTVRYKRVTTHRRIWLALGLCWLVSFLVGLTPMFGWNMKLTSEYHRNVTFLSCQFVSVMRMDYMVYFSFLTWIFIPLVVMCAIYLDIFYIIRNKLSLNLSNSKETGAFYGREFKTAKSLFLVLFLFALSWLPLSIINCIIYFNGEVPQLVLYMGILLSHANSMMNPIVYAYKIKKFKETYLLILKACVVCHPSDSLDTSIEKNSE
Assay: Displacement of [3H]NECA from adenosine A3 receptor expressed in human HeLa cell membranes at 1 uM incubated for 180 mins by scintillation counting method
Settings: Cell membrane
Method in brief: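 hA3AR in HeLa membranes (3 pmol/mg protein) with 10 nM [3H]NECA (KD 8.7 nM); nonspecific binding with 100 μM R-PIA; incubated 180 min at 25 °C, washed, filtered, radioactivity counted.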

In order of falling inhibition:
1. CC1=C(C(=O)OCc2ccccc2)C(c2ccsc2)NC(=O)N1 (racemic)  25%
2. CC1=C(C(=O)CC(C)C)C(c2cccs2)NC(=O)N1 (racemic)  18%
3. CC1=C(C(=O)OCc2ccccc2)C(c2cccs2)NC(=O)N1C (racemic)  18%
4. CC1=C(C(=O)OC(C)C)C(c2cccs2)NC(=O)N1C (racemic)  17%
5. CCCOC(=O)C1=C(C)N(C)C(=O)NC1c1ccsc1 (racemic)  11%
6. CCNC(=O)C1=C(C)NC(=O)NC1c1cccs1 (racemic)  4%
7. COC(=O)C1=C(C)NC(=S)NC1c1ccoc1 (racemic)  3%
8. CCNC(=O)C1=C(C)NC(=O)NC1c1ccco1 (racemic)  3%
9. COC(=O)C1=C(C)NC(=O)NC1c1cccs1 (racemic)  3%
10. CCCOC(=O)C1=C(C)NC(=O)NC1c1ccco1 (racemic)  3%
11. CCOC(=O)C1=C(C)N(C)C(=O)NC1c1cccs1 (racemic)  2%
12. CC1=C(C(=O)OCc2ccccc2)C(c2ccsc2)NC(=S)N1 (racemic)  2%
13. CC1=C(C(=O)SC(C)C)C(c2cccs2)NC(=O)N1 (racemic)  1%
14. CC1=C(C(N)=O)C(c2ccsc2)NC(=O)N1 (racemic)  1%
15. CCNC(=O)C1=C(C)NC(=O)NC1c1ccoc1 (racemic)  1%
16. CC1=C(C(=O)OC(C)(C)C)C(c2ccsc2)NC(=O)N1 (racemic)  1%
17. CC1=C(C(=O)OC2CCCCC2)C(c2ccsc2)NC(=O)N1 (racemic)  1%
